Source: PubChem (several laboratories)
Only some compounds are listed: those with a hit (about 5.3% of all), similar ones and a draw of the others.
Beta cell apopt: blocks beta cell apoptosis; INS-1E cytokine-induced death, ATP luminescence, 48 h; percent of positive-control rescue, neutral wells zero; 0.8% of 300,000 active; protection from apoptosis, % (concentration not given with the values);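 active = Every replicate reaches about 75%, or at least half do and their mean reaches it too, limit read from the data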;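 note: 0% = cytokine-treated negative control wells and 100% = positive control rescue; higher means more ATP so stronger rescue from cytokine killing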
Calb FLC: C. albicans growth modulation with fluconazole | C. albicans CaCi-2 (fluconazole-resistant clinical isolate) + fluconazole, Alamar Blue growth, 48 h | growth inhibition, % (test concentration not listed) | 0.57% of 300,000 active | AID 1979;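 active = growth inhibition above about 58% in most replicates, limit read from the data, passing the limit was not always enough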;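 note: all wells also contain fluconazole at 8 µg/ml as a sub-toxic cotreatment; 0% = median of DMSO wells and 100% = median of geldanamycin control wells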
T cruzi inh: blocks replication of Trypanosoma cruzi; inhibition, % (concentration not given with the values); T. cruzi beta-gal in NIH3T3, luminescence, 90 h; 1.4% of 300,000 active;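 active = mean inhibition across valid replicates above about 55%, limit read from the data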;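 note: signal also drops with host cell toxicity which is not excluded here; 0% = plate median of DMSO wells and 100% = zero luminescence signal; higher percent means less beta-gal luminescence so fewer parasites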
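assay system = mouse NIH/3T3 fibroblasts infected with β-gal-expressing T. cruzi Tulahuen C4 | input = 5,000 NIH/3T3 host cells per well | buffer or medium = DMEM plus 2% FBS | timing = 3 h host attachment, then at least 90 h co-culture | measured by = GalScreen luminescence, 60 min | evaluation = luminescence reflecting intracellular parasite burden, expressed as percent inhibition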
NALP3 yeast inh: inhibitors of NALP3 inflammasome in yeast; Yeast reconstituted NLRP3/ASC/caspase-1, beta-gal luminescence, 24 h; 0.39% of 330,000 active; inhibition, % at 10 µM;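 active = inhibition of 50% or more; inactive = inhibition below 50%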;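 note: plate controls were induced DMSO wells for no effect and uninduced yeast grown without galactose for full effect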
CSC inhib: cancer stem cell inhibition | 1.1% of 300,000 active | inhibition, % at 7.5 µM | cancer stem cell-like cells viability, luminescence; in the data active = inhibition above about 75%; tested in HMLE shEcad cells
Mdm2 MdmX PPI: disrupts the human Mdm2-MdmX interaction. AID 485346. 3% of 330,000 active. inhibition, % at 8 µM. SaOS-2 split-luciferase Mdm2/MdmX complementation, luminescence. O15151+Q00987;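 active = inhibition of at least 50% at 8 µM in the primary screen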
Target sequence (O15151 whole entry, looked up): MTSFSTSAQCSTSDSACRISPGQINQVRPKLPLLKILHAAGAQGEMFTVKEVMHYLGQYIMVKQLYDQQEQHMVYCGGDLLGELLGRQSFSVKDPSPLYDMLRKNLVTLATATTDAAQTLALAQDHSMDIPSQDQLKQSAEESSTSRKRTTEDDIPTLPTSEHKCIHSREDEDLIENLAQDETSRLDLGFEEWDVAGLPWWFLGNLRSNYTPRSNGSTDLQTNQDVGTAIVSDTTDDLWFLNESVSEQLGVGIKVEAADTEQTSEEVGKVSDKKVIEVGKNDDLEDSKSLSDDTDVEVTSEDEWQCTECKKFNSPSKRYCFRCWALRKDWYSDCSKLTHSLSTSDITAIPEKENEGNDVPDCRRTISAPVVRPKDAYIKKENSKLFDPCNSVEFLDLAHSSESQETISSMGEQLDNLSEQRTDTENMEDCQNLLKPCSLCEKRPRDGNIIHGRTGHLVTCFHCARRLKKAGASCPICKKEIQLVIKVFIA
Target sequence (Q00987 whole entry, looked up): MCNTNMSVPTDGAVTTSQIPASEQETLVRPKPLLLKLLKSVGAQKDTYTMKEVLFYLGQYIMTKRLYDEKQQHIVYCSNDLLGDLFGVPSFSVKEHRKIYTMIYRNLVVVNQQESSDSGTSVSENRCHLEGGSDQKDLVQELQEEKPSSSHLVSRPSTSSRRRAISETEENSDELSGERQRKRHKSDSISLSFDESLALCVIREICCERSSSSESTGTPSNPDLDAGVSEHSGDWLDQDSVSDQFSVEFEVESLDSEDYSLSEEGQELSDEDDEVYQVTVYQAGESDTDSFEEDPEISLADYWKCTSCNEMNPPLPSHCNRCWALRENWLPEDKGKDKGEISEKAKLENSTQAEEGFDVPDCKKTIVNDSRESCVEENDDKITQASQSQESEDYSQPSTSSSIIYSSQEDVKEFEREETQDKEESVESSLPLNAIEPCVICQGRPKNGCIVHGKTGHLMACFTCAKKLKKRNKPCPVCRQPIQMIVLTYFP
* marks the source's active call; other numbers are inactive results; ? = inconclusive; nt = no result shown.

SMILES	Beta cell apopt	Calb FLC	T cruzi inh	NALP3 yeast inh	CSC inhib	Mdm2 MdmX PPI
COc1cc(SC)ccc1C(=O)Nc1ccccn1	4	-4	0	35	-3	-174
O=C(c1ccc(Cl)cc1)N1CCN(c2ccnc3cc(Cl)ccc23)CC1	nt	99*	69*	nt	nt	nt
CC(=O)Nc1ccc(NC(=O)CN(c2cccc([N+](=O)[O-])c2)S(C)(=O)=O)cc1	108*	-12	-2	18	-17	-9
O=C(CSCc1cccc(CSCC(=O)Nc2ccccc2)n1)Nc1ccccc1	2	111*	3	9	-24	-10
CCCCCCSc1ccc(-c2nc3ccc(C)cn3c2NCc2ccccc2)cc1	nt	-10	13	26	9	-20
COc1ccc(CCNC(=O)CN(c2ccccc2OC)S(=O)(=O)c2ccc(C)cc2)cc1	nt	-7	60*	11	-3	17
CCOc1nc2c(c(-c3cccs3)c1C#N)Cc1ccccc1-2	-2	1	0	8	20	35
Cc1cc(C)c2c(N)c(C(=O)c3ccc(Cl)c(Cl)c3)sc2n1	11	-7	101*	13	4	38
CCN(c1ccccc1)S(=O)(=O)c1ccc(Cl)c(NC(=O)CN2CCN(C)CC2)c1	-2	nt	nt	10	nt	-6
O=C(NCCCN1CCOCC1)c1ccc(Sc2ccc(Br)cc2)c([N+](=O)[O-])c1	8	-2	54	7	76*	-13
CCOC(=O)c1oc2ccc(S(=O)(=O)n3nc(-c4ccc(C)cc4)cc3N)cc2c1C	-1	4	29	15	42	48
O=C(N/N=C/c1cc(Br)ccc1O)C(=O)Nc1ccccc1OC(F)(F)C(F)F	83*	27	57*	nt	96*	nt
COc1cccc(-n2c(CN3CCN(c4ccc(C)cc4)C(C)C3)nc3ccc([N+](=O)[O-])cc3c2=O)c1 (configuration not stated)	3	-5	39	18	-8	-4
CC(C)COc1ccc(-c2nn(-c3ccccc3)cc2C(=O)Nc2nccs2)cc1	nt	21	64*	2	27	26
COc1cc(NC(=O)CCNS(=O)(=O)c2ccc3c(c2)CCC(=O)N3)cc(OC)c1	-5	-13	-6	9	-11	3
CNC(=O)COC(=O)c1ccccc1Nc1ccccc1	-4	-4	-18	-13	nt	11
CN(CCOc1ccccc1)C(=O)c1cc([N+](=O)[O-])ccc1N1CCOCC1	2	-7	11	10	-3	24
CN(C)c1ccc(/C=C(/C(=O)c2ccc(Cl)cc2Cl)n2cncn2)cc1	2	-2	39	9	-7	26
O=[N+]([O-])c1ccc(S(=O)(=O)N2CCN(c3ccc(N4CCOCC4)nn3)CC2)cc1	-8	-4	60*	8	53	29
O=C(Nc1ccccc1C(=O)O)c1ccc(Cl)c(S(=O)(=O)N2CCOCC2)c1	-4	4	8	-7	-5	25
O=C(Nc1nc2c(Cl)cccc2s1)c1ccc(Br)o1	19	54*	-3	6	-2	-5
CC(C)c1ccc(NC(=O)c2cc3c(=O)n(C)c4ccccc4c3n2C)cc1	13	2	60*	9	76*	42
Oc1nc(Nc2ccccc2)sc1/C=C1\C=Nc2ccccc21	3	91*	33	9	?	-105
COc1ccc2[nH]c3c(NCCC4=CCCCC4)ncnc3c2c1	nt	5	87*	nt	nt	nt
CC(C)CCOC(=O)C[N+](C)(C)CCOC1CC2CCC1(C)C2(C)C (configuration not stated)	32	103*	61*	4	0	23
SMILES	Beta cell apopt	Calb FLC	T cruzi inh	NALP3 yeast inh	CSC inhib	Mdm2 MdmX PPI
COc1cc(OC)c(C=O)c(OC(=O)N2CCOCC2)c1	-12	10	-3	-4	128*	18
CCCOc1ccc(N2C(=O)CC(N3CCCC(C(=O)N4CCCC4)C3)C2=O)cc1 (configuration not stated)	-3	0	4	15	-12	14
O=C(O)C(NS(=O)(=O)c1ccccc1)C(O)c1ccccc1 (configuration not stated)	4	2	-8	22	0	21
O=C(Nc1cccc(Cl)c1)Nc1nccs1	-5	80*	-16	-10	27	-9
O=C(Cc1ccccc1)N/N=C/c1ccccc1Cl	2	116*	1	3	6	-35
COC(=O)c1cc2ccsc2n1CC(=O)N(C)c1ccccc1	nt	9	-3	2	nt	24
O=C(COC(=O)/C=C/c1ccc(Cl)c(Cl)c1)NC1CC1	-4	nt	nt	1	-14	3
Cc1cccnc1CN1CCN(C(=O)c2cc(COc3ccc4ncccc4c3)on2)CC1	100*	-13	-126	9	12	38
O=C(Cn1c(C(F)(F)F)nc2ccccc21)Nc1ccccc1C(=O)O	0	13	-18	19	-5	11
CC(C)Oc1ncnc2c1[nH]c1ccccc12	24	1	-14	23	0	5
COc1cccc(N2CCN(C(=S)Nc3ccc(C)cc3C)CC2)c1	-2	4	0	4	-15	14
Cc1cc(C(=O)N/N=C/c2ccc([N+](=O)[O-])cc2)c2ccccc2n1	14	-1	-15	-6	49	50
CC(Cc1ccc(O)c(O)c1)C(C)Cc1ccc(O)c(O)c1 (configuration not stated)	4	nt	-12	21	35	-4
Cc1cccc(N(C(=O)CCC(=O)Nc2cc(C)on2)C(C(=O)NC2CCCC2)c2ccccc2)c1 (configuration not stated)	4	15	10	19	nt	5
COc1ccc(C(=O)Nc2cc3c4c(c2)C(C)C(=O)N4CCC3)c(OC)c1 (configuration not stated)	-6	10	-6	9	-15	16
COC(=O)c1c(NC(=O)CN2CCN(Cc3ccc4c(c3)OCO4)CC2)sc(C)c1C	8	-30	59*	-21	61	11
Cn1ncc2c(NCc3ccccc3)ncnc21	1	-2	-2	10	-12	-21
COC(C[C@H]1O[C@@H]1[C@@H](O)COCc1ccccc1)OC	nt	24	-12	18	nt	9
COC(=O)c1c(C(=O)OC)c(-c2ccc(Cl)c(Cl)c2)n2c1CCC2	9	111*	14	29	6	25
Cc1ccc(OCC(=O)N2CCN(C(=O)Cc3ccccc3)CC2)cc1	-7	1	4	14	-2	10
CCCOC(c1ccccc1)(c1ccc(C(F)(F)F)cc1)C(Oc1nc(C)cc(C)n1)C(=O)O (configuration not stated)	6	79*	-14	-7	5	32
CCCOc1cc(NCc2ccccc2)c2ncn(C(C)C)c2c1	124*	nt	nt	24	46	34
C=C1CCC2[C@](C)(CO)[C@H](O)CC[C@@]2(C)[C@@H]1/C=C/C1=CCOC1=O (some centres not stated)	-2	-3	-11	5	-8	6
